Activity calls are given as the source filed them. No cut-off for these calls is given here.
What was measured:
[1] = Cytotoxicity against PDGF-BB-induced rat VSMC at 50 uM
VSMC [2] = test: (§1) Antiproliferative activity against PDGF-BB-induced rat VSMC proliferation at 50 uM after 24 hrs by WST1 (CCK-8) assay; assay type: functional
How it was run: (§2)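 Rat aortic VSMCs were seeded at 4 × 10^4 cells/well and grown 48 h in DMEM with 10% FBS. They were then held 24 h in serum-free medium with compounds (0–50 µM), then stimulated 24 h. The methods footnote gives the stimulus as 5% FBS; the figure legends give 25 ng/mL PDGF-BB. WST-1 was added at 22 h for 2 h, and OD read at 450 nm. AG1295 (1 µM) served as positive control; mean ± SD, n = 4.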

VSMC [3] = test: (§3) Antiproliferative activity against PDGF-BB-induced rat VSMC proliferation at 10 uM after 24 hrs by WST1 (CCK-8) assay; assay type: functional; how it was run: as §2
[4] = Antiproliferative activity against PDGF-BB-induced rat VSMC proliferation at 30 uM after 24 hrs by WST1 (CCK-8) assay; assay type: functional; how it was run: as §2
VSMC [5] = test: Antiproliferative activity against PDGF-BB-induced rat VSMC proliferation after 24 hrs by WST1 (CCK-8) assay; assay type: functional; how it was run: as §2
[6] = as §1; assay type: functional; how it was run: as §2
[7] = as §3; assay type: functional; how it was run: as §2

Structure (SMILES)	Activity [1]	Activity (VSMC [2])	Activity (VSMC [3])	Activity (VSMC [5])	also measured
CO[C@@H]1C=C2[C@@H]3CC(C)(C)CC[C@]3(CO)CC[C@@]2(C)[C@]2(C)CC[C@H]3[C@](C)(CO)[C@@H](O[C@@H]4O[C@H](C)[C@H](O)[C@H](O[C@@H]5O[C@H](CO)[C@@H](O[C@@H]6O[C@@H](C)[C@H](O)[C@@H](O)[C@H]6O)[C@H](O)[C@H]5O)[C@H]4O[C@@H]4O[C@H](CO)[C@@H](O)[C@H](O)[C@H]4O)CC[C@]3(C)[C@@H]12 [MIMENGOSIDE B]	Toxic				
COc1ccc(-c2cc(=O)c3c(O)cc(O[C@@H]4O[C@H](CO[C@@H]5O[C@@H](C)[C@H](O)[C@@H](O)[C@H]5O)[C@@H](O)[C@H](O)[C@H]4O)cc3o2)cc1 [ACACIIN]	Non-toxic	Active	inactive	Dose-dependent effect	inhibition at 30 µM [4]: 21.2%
CO[C@@H]1C=C2[C@@H]3CC(C)(C)CC[C@]3(CO)[C@@H](O)C[C@@]2(C)[C@]2(C)CC[C@H]3[C@](C)(CO)[C@@H](O[C@@H]4O[C@H](C)[C@H](O)[C@H](O[C@@H]5O[C@H](CO)[C@@H](O[C@@H]6O[C@@H](C)[C@H](O)[C@@H](O)[C@H]6O)[C@H](O)[C@H]5O)[C@H]4O[C@@H]4O[C@H](CO)[C@@H](O)[C@H](O)[C@H]4O)CC[C@]3(C)[C@@H]12 [BUDDLEJASAPONIN IA]	Toxic				
C[C@@H]1O[C@@H](OC[C@H]2O[C@@H](OCCc3ccc(O)c(O)c3)[C@H](O)[C@@H](O[C@@H]3O[C@@H](C)[C@H](O)[C@@H](O)[C@H]3O)[C@@H]2OC(=O)/C=C/c2ccc(O)c(O)c2)[C@H](O)[C@H](O)[C@H]1O		inactive			
CO[C@@H]1C=C2[C@@H]3CC(C)(C)CC[C@]3(OC)[C@@H](O)C[C@@]2(C)[C@]2(C)CC[C@H]3[C@](C)(CO)[C@@H](O[C@@H]4O[C@H](C)[C@H](O)[C@H](O[C@@H]5O[C@H](CO)[C@@H](O)[C@H](O)[C@H]5O)[C@H]4O[C@@H]4O[C@H](CO)[C@@H](O)[C@H](O)[C@H]4O)CC[C@]3(C)[C@@H]12 [BUDDLEJASAPONIN IVA]	Toxic				
C[C@@H]1O[C@@H](O[C@@H]2[C@@H](O)[C@H](OCCc3ccc(O)c(O)c3)O[C@H](CO)[C@H]2OC(=O)/C=C/c2ccc(O)c(O)c2)[C@H](O)[C@H](O)[C@H]1O		inactive			
COc1cc(C(=O)O[C@@H]2C[C@](C)(O)[C@H]3[C@H](O[C@@H]4O[C@H](CO)[C@@H](O)[C@H](O)[C@H]4O)OC=C[C@H]32)ccc1O	Non-toxic	Active	inactive	Dose-dependent effect	
CO[C@H]1[C@@H]2C=CO[C@@H](O[C@@H]3O[C@H](CO)[C@@H](O)[C@H](O)[C@H]3O)[C@@H]2[C@@]2(CO)O[C@@H]12 [METHYLCATALPOL]	Non-toxic	Active		Dose-dependent effect	
C[C@@H]1O[C@@H](O[C@@H]2[C@@H](O)[C@H](OCCc3ccc(O)c(O)c3)O[C@H](CO)[C@H]2O)[C@H](O)[C@H](O)[C@H]1O		inactive			
C[C@H]1O[C@@H](O[C@H]2CC[C@@]3(C)[C@@H](CC[C@]4(C)[C@@H]3C=C[C@]35OC[C@@]6(CCC(C)(C)C[C@H]63)[C@@H](O)C[C@]54C)[C@]2(C)CO)[C@H](O[C@@H]2O[C@H](CO)[C@@H](O)[C@H](O)[C@H]2O)[C@@H](O[C@@H]2O[C@H](CO)[C@@H](O)[C@H](O)[C@H]2O)[C@H]1O [BUDDLEJASAPONIN IV]	Toxic				
OC[C@H]1O[C@@H](OCCc2ccccc2)[C@H](O)[C@@H](O)[C@@H]1O		inactive			
CO[C@H]1[C@@H]2C[C@@H]3OC[C@](O)([C@H]2[C@H](O[C@@H]2O[C@H](CO)[C@@H](O)[C@H](O)[C@H]2O)O3)[C@@H]1O [METHYLSCUTELLOSIDE]	Non-toxic			Dose-dependent effect	inhibition at 50 µM [6]: 79.6%; inhibition at 10 µM [7]: 39.1%; inhibition at 30 µM [4]: 42%
COc1ccc(/C=C/C(=O)O[C@@H]2[C@@H](OC(C)=O)[C@@H](O)[C@H](O[C@H]3[C@@H]4C=CO[C@@H](O[C@@H]5O[C@H](CO)[C@@H](O)[C@H](O)[C@H]5O)[C@@H]4[C@@]4(CO)O[C@@H]34)O[C@H]2C)cc1 [BUDDLEJOSIDE A4]	Non-toxic	Active	inactive	Dose-dependent effect	
C[C@@H]1O[C@@H](OC[C@H]2O[C@@H](Oc3cc(O)c4c(=O)cc(-c5ccc(O)cc5)oc4c3)[C@H](O)[C@@H](O)[C@@H]2O)[C@H](O)[C@H](O)[C@H]1O [ISORHOIFOLIN]	Non-toxic	Active	inactive	Dose-dependent effect	inhibition at 30 µM [4]: 22.6%
O=c1cc(-c2ccc(O)cc2)oc2cc(O)cc(O)c12 [APIGENIN]	Toxic		inactive		
OC[C@H]1O[C@@H](OCCc2ccc(O)cc2)[C@H](O)[C@@H](O)[C@@H]1O		inactive			
C[C@H]1O[C@@H](O[C@H]2CC[C@@]3(C)[C@@H](CC[C@]4(C)[C@@H]3C=C[C@]35OC[C@@]6(CCC(C)(C)C[C@H]63)[C@@H](O)C[C@]54C)[C@]2(C)CO)[C@H](O)[C@@H](O[C@@H]2O[C@H](CO)[C@@H](O)[C@H](O)[C@H]2O)[C@H]1O[C@@H]1OC[C@@H](O)[C@H](O)[C@H]1O [BUDDLEJASAPONIN III]	Toxic				
C=C[C@](C)(O)CC/C=C(\C)CO[C@@H]1O[C@H](CO)[C@@H](O)[C@H](O)[C@H]1O [BETULALBUSIDES A]	Non-toxic	Active	inactive	Dose-dependent effect	
C[C@@H]1O[C@@H](O[C@H]2[C@H](O)[C@@H](O)[C@H](O[C@H]3[C@@H](O)[C@@H](C)O[C@@H](O[C@H]4CC[C@@]5(C)[C@@H](CC[C@]6(C)[C@@H]5C=C[C@]57OC[C@@]8(CCC(C)(C)C[C@H]85)[C@@H](O)C[C@]76C)[C@]4(C)CO)[C@@H]3O[C@@H]3O[C@H](CO)[C@@H](O)[C@H](O)[C@H]3O)O[C@@H]2CO)[C@H](O)[C@H](O)[C@H]1O [BUDDLEJASAPONIN I]	Toxic				
C[C@H]1O[C@H](O[C@@H]2[C@@H](O)[C@H](OCCc3ccc(O)c(O)c3)O[C@H](CO[C@H]3O[C@@H](CO)[C@H](O)[C@@H](O)[C@@H]3O)[C@H]2OC(=O)/C=C/c2ccc(O)c(O)c2)[C@@H](O)[C@@H](O)[C@@H]1O		inactive			
